Source: publication PMC9575670 (Journal of Medicinal Chemistry, 2022)

Columns and labels:
[1] = test system: lung cancer (A549) cell line; experiment: MTT in vitro antiproliferation assay, A549; format: cell-based, human; settings: for IC50: Homo sapiens, A549, 24 h, read-out: IC50 ± SD A549; for selectivity index (SI), cancer cells (A549) over normal cells (MRC-5): IC50 MRC-5 / IC50 A549
[2] = test system: lung normal (MRC-5) cell line; experiment: MTT in vitro antiproliferation assay, MRC-5; format: cell-based; settings: Homo sapiens, MRC5, 24 h, read-out: IC50 ± SD MRC-5
[3] = test system: pancreatic cancer (ASPC-1) cell line; experiment: MTT in vitro antiproliferation assay, ASPC-1; format: cell-based; settings: Homo sapiens, ASPC1, 24 h, read-out: IC50 ± SD ASPC-1
[4] = test system: lung normal IMR-90 cell line; experiment: MTT in vitro antiproliferation assay, IMR-90; format: cell-based; settings: Homo sapiens, IMR-90, 24 h, read-out: IC50 ± SD IMR-90
[5] = test system: A549 cells; experiment: Cell cycle analysis by flow cytometry; format: cell-based, human; settings: A549, up to 1.0 μM, 24 h, compared to vehicle
[6] = test system: MCF-7 cells; experiment: Cell cycle analysis by flow cytometry; format: cell-based, human; settings: MCF-7, up to 1.0 μM, 24 h, compared to vehicle
[7] = test system: normal CCD-18Co cell line; experiment: MTT in vitro antiproliferation assay, CCD-18Co; format: cell-based; settings: Homo sapiens, 24 h, read-out: IC50 ± SD CCD-18Co
[8] = test system: tubulin; experiment: In vitro tubulin polymerization assay; format: biochemical; settings: 20 μM, compared to vehicle control
[9] = test system: cancer cell lines (ASPC-1, A549, MCF-7, HCT 116); experiment: MTT in vitro antiproliferation assay, cancer cell line panel; format: cell-based, human; settings: for IC50: Homo sapiens, 24 h, read-out: IC50 values in cancer cell lines (range); for selectivity index (SI) / cancer cell selectivity over normal cells (MRC-5), range: range over cancer cell lines vs MRC-5
[10] = test system: colon cancer (HCT 116) cell line; experiment: MTT in vitro antiproliferation assay, HCT 116; format: cell-based; settings: Homo sapiens, HCT-116, 24 h, read-out: IC50 ± SD HCT 116
[11] = test system: breast cancer (MCF-7) cell line; experiment: MTT in vitro antiproliferation assay, MCF-7; format: cell-based; settings: Homo sapiens, MCF7, 24 h, read-out: IC50 ± SD MCF-7
[12] = test system: 4T1 cells tumor; experiment: In vivo antitumor activity, 4T1 xenograft model, 11 day study; parameters: species or system BALB/c mice; settings: G4 DOX: 2 mg/kg IP once in 3 days
Method in brief: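 BALB/c mice received 4T1 cells (1 × 10^5/mouse) subcutaneously into the left mammary fat pad. Caliper volume = length × width²/2. At about 50 mm³, mice were allocated to four groups, unrandomized and unblinded. All dosing was IP: 0.9% saline vehicle; test compound 0.711 or 1.422 mg/kg (days 1–3) then 14.22 or 28.44 mg/kg (days 4–11); doxorubicin 2 mg/kg every 3 days. Tumours were excised on day 12 and volume and mass measured; one-way ANOVA.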

IC50 [1] | IC50 [3] | IC50 [9] | IC50 [10] | IC50 [11] | Structure (SMILES) | IC50 [2] | IC50 [4] | accumulation of cells in the G2/M phase [5] | accumulation of cells in the G2/M phase [6] | IC50 [7] | effect on tubulin polymerization [8] | selectivity index (SI) / cancer cell selectivity over normal cells (MRC-5), range [9] | average tumor mass reduction at the endpoint [12] | average tumor volume reduction at the endpoint compared to G1 [12] | selectivity index (SI), cancer cells (A549) over normal cells (MRC-5) [1] | times lower activity than the CLC and NOZ ([9]; IC50 comparison)
139 µM | 182 µM | 131 to 182 µM | 156 µM | 131 µM | CCCSc1ccc2[nH]c(N[C@H]3O[C@@H](CO)[C@H](O)[C@@H](O)[C@@H]3O)nc2c1 [Al–G, albendazole amine glucose conjugate] | 895 µM | > 1000 µM | slight accumulation of cells in the G2/M phase | slight accumulation of cells in the G2/M phase | 701 µM | inhibition of tubulin polymerization | five to seven times |  |  |  | 
 |  |  |  |  | COc1cccc2c1C(=O)c1c(O)c3c(c(O)c1C2=O)C[C@@](O)(C(=O)CO)C[C@@H]3O[C@H]1C[C@H](N)[C@H](O)[C@H](C)O1 [doxorubicin] |  |  |  |  |  |  |  | 14.5% | 29.4% |  | 
10.8 µM | 10.5 µM |  | 6.82 µM | 7.41 µM | COC(=O)Nc1nc2ccc(C(=O)c3cccs3)cc2[nH]1 [NOZ, nocodazole] | 12 µM |  |  |  |  | inhibited | 1.1–1.8 |  |  | 1.2 | 
 |  |  |  |  | CC(=O)O[C@H]1C(=O)[C@@]2(C)[C@H]([C@H](OC(=O)c3ccccc3)[C@]3(O)C[C@H](OC(=O)[C@H](O)[C@@H](NC(=O)c4ccccc4)c4ccccc4)C(C)=C1C3(C)C)[C@]1(OC(C)=O)CO[C@@H]1C[C@@H]2O [PCL, paclitaxel] |  |  |  |  |  | enhanced the tubulin polymerization |  |  |  |  | 
72.4 µM | 56.3 µM | 52.7 to 72.4 µM | 52.7 µM | 59 µM | CCCSc1ccc2nc(NC(=O)OC)[nH]c2c1 [Al, albendazole] | 96.1 µM | 285 µM | slight accumulation of cells in the G2/M phase | slight accumulation of cells in the G2/M phase | 119 µM | inhibition of tubulin polymerization |  |  |  | 1.32 | 7–10
